Activity calls are given as the source filed them.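 Rule for the calls, unless noted: active = GFP response above 150% of the DMSO level; inconclusive = fewer than 70 events counted for a yeast strain; inactive = the rest.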

Test [1] can be described thus: hit retest on RPL19A-GFP reporter strain – cell-based, S. cerevisiae, flow cytometry, cherry picks, mother/daughter gates, confirmation (AID 2270;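 active = GFP response below 50% of the DMSO control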). Particulars: 3 h, at 10 µM, stronger effect = lower value, 100 = same GFP as DMSO wells. (In general: Flow cytometry measures light scatter and fluorescence of single cells or particles in a stream.)
Test [2] in a line: yeast TOR pathway reporter LAP4-GFP change – cell-based, cherry picks, flow cytometry, mother/daughter gates, confirmation (AID 2271;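 active = GFP response above 150% of the DMSO control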;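 note: ratio of sample to DMSO plate mean so 100% equals DMSO level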). Conditions: S. cerevisiae LAP4-GFP strain, 3 h, at 10 µM, stronger effect = higher value, 100 means same as DMSO control. In outline: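 System: GFP-fusion yeast strain | Input: Yeast cells seeded at OD600 of 0.2 | Technique: HT flow cytometry, GFP fluorescence channel | Read-out: % GFP response vs DMSO | Dosing: Single test-compound dose, 10 µM final | Controls: Positive rapamycin (400 ng/mL), negative DMSO | Times: 3 h treatment at 30 °C with rotation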

A short description of test [3]: TOR pathway reporter MEP2-GFP, retest of hits – S. cerevisiae, flow cytometry GFP, cherry picks, confirmation (AID 2272;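 active = GFP response above 150% of the DMSO control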;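 note: ratio of well signal to plate DMSO mean so 100% equals DMSO level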). Conditions: S. cerevisiae MEP2-GFP strain, 3 h, at 10 µM, stronger effect = higher value.
Test [4] in a line: yeast AGP1-GFP fluorescence change, single-dose – cell-based, flow cytometry, S. cerevisiae, cherry picks, confirmation (AID 2273).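 Note: median GFP channel fluorescence over the whole cell population gate.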 Particulars: S. cerevisiae AGP1-GFP strain, 3 h, at 10 µM.
Test [5] in a line: TOR pathway CIT2 reporter hit retest – S. cerevisiae, GFP fusion, cherry picks, mother/daughter gates, confirmation (AID 2274). Particulars: S. cerevisiae CIT2-GFP strain, flow cytometry, 3 h, at 10 µM, stronger effect = higher value.
[6] abbreviates: measured here: daughter cell gate.
Where [7] appears, read: measured here: mother cell gate.
The mark [8] stands for this setting: measured here: daughter cell gate response.
The mark [9] stands for this setting: measured here: mother cell gate response.

Take `O=C(NC(c1ccccc1)C(Cl)Cl)c1ccccc1` (configuration not stated): the GFP response vs DMSO in test [1] was 94.7% (inactive); in test [1] (setting [6]) it was 98.4%; in test [1] (setting [7]) it was 92.9%; in test [3] it was 128% (inactive). The GFP response relative to DMSO in test [2] is 97.7% (inactive); in test [2] (setting [8]), 104%; in test [2] (setting [9]), 93.4%. For the same molecule, the GFP response, % of DMSO in test [4] was 125% (inactive); in test [5], 107% (inactive); in test [5] (setting [6]), 108%; in test [5] (setting [7]) it was 106%.
For the molecule `Cc1noc2ncnc(Sc3ccc(Br)cc3)c12`, the GFP response vs DMSO in test [1] was 97.2% (inactive); in test [1] (setting [6]), 94.2%; in test [1] (setting [7]) it was 94.7%; in test [3], 103% (inactive). Also, the GFP response relative to DMSO was 137% (inactive) in test [2], 133% in test [2] (setting [8]) and 135% in test [2] (setting [9]). For the same molecule, the GFP response, % of DMSO in test [4] is 98.8% (inactive); in test [5] it was 108% (inactive); in test [5] (setting [6]), 106%; in test [5] (setting [7]), 105%.
Take `O=C(COC(=O)c1n[nH]c2ccccc12)c1cc(F)ccc1F`: the GFP response vs DMSO in test [1] was 99.5% (inactive); in test [1] (setting [6]), 99%; in test [1] (setting [7]), 101%; in test [3], 97.8% (inactive). For the same molecule, the values for the GFP response relative to DMSO in test [2], in test [2] (setting [8]) and in test [2] (setting [9]) were 97.4% (inactive), 98.7% and 98.3%, respectively. The GFP response, % of DMSO in test [4] is 97.6% (inactive); in test [5], 97.8% (inactive); in test [5] (setting [6]), 96.5%; in test [5] (setting [7]) it was 99.8%.
`CCCc1cc(N2CCN(c3ccccn3)CC2)n2nc(C)c(-c3ccccc3)c2n1`: the GFP response vs DMSO in test [1] was 104% (inactive); in test [1] (setting [6]), 101%; in test [1] (setting [7]) it was 104%; in test [3], 160% (inactive). In addition, the GFP response relative to DMSO in test [2] was 142% (inactive); in test [2] (setting [8]), 147%; in test [2] (setting [9]), 140%. In addition, the GFP response, % of DMSO was 109% (inactive) in test [4], 153% (active) in test [5], 154% in test [5] (setting [6]) and 148% in test [5] (setting [7]).
Turning to `COc1ccc(OC)c(S(=O)(=O)N2Cc3ccccc3CC2C(=O)O)c1` (configuration not stated), the GFP response vs DMSO is 100% (inactive) in test [1], 101% in test [1] (setting [6]), 99.4% in test [1] (setting [7]) and 106% (inactive) in test [3]. Besides, the values for the GFP response relative to DMSO in test [2], in test [2] (setting [8]) and in test [2] (setting [9]) were 104% (inactive), 101% and 106%, respectively. In addition, the GFP response, % of DMSO in test [4] was 102% (inactive); in test [5], 101% (inactive); in test [5] (setting [6]), 103%; in test [5] (setting [7]), 103%.
Turning to `O=C(N/N=C\c1ccc(F)cc1)c1cc(OCC(F)(F)F)ccc1OCC(F)(F)F`, the GFP response vs DMSO is 99.1% (inactive) in test [1], 99.3% in test [1] (setting [6]), 99.2% in test [1] (setting [7]) and 102% (inactive) in test [3]. For the same molecule, the GFP response relative to DMSO is 100% (inactive) in test [2], 95% in test [2] (setting [8]) and 99.5% in test [2] (setting [9]). Further, the GFP response, % of DMSO is 105% (inactive) in test [4], 105% (inactive) in test [5], 106% in test [5] (setting [6]) and 103% in test [5] (setting [7]).
Regarding `CCOc1ccc2ccccc2c1C(=O)N1CCN(c2ccccc2)CC1`, the GFP response vs DMSO in test [1] was 97.8% (inactive); in test [1] (setting [6]) it was 98.4%; in test [1] (setting [7]), 96.3%; in test [3], 99.3% (inactive). Further, the GFP response relative to DMSO in test [2] is 105% (inactive); in test [2] (setting [8]), 105%; in test [2] (setting [9]) it was 105%. Besides, the GFP response, % of DMSO in test [4] is 98.4% (inactive); in test [5], 93.1% (inactive); in test [5] (setting [6]), 94%; in test [5] (setting [7]), 93.8%.
Take `COc1cc(/C=C2\N=C(c3ccccc3)OC2=O)ccc1OC(C)=O`: the GFP response vs DMSO in test [1] was 94.9% (inactive); in test [1] (setting [6]), 93.5%; in test [1] (setting [7]) it was 96.3%; in test [3] it was 112% (inactive). In addition, the GFP response relative to DMSO in test [2] is 101% (inactive); in test [2] (setting [8]) it was 98.2%; in test [2] (setting [9]), 102%. Besides, the GFP response, % of DMSO in test [4] is 107% (inactive); in test [5] it was 113% (inactive); in test [5] (setting [6]), 111%; in test [5] (setting [7]), 113%.
For `COc1ccc2ccccc2c1/C=N/Nc1cccc(C(=O)O)c1`, the GFP response vs DMSO in test [1] was 99.4% (inactive); in test [1] (setting [6]), 98.6%; in test [1] (setting [7]), 100%; in test [3] it was 105% (inactive). Also, the values for the GFP response relative to DMSO in test [2], in test [2] (setting [8]) and in test [2] (setting [9]) were 98.2% (inactive), 99.1% and 98.4%, respectively. For the same molecule, the GFP response, % of DMSO in test [4] was 102% (inactive); in test [5], 103% (inactive); in test [5] (setting [6]), 101%; in test [5] (setting [7]), 102%.
As for `Cc1ccc(N(C(=O)CCCC(=O)Nc2ccccn2)C(C(=O)NC2CCCC2)c2ccc(O)cc2)cc1C` (configuration not stated), the GFP response vs DMSO in test [1] was 98.4% (inactive); in test [1] (setting [6]) it was 99%; in test [1] (setting [7]), 99.8%; in test [3] it was 117% (inactive). For the same molecule, the GFP response relative to DMSO in test [2] was 98.7% (inactive); in test [2] (setting [8]), 98.7%; in test [2] (setting [9]) it was 98.3%. The GFP response, % of DMSO in test [4] was 111% (inactive); in test [5], 111% (inactive); in test [5] (setting [6]), 108%; in test [5] (setting [7]) it was 112%.
As to `COC(=O)Cc1csc(Nc2ccc(F)c(Cl)c2)n1`, the GFP response vs DMSO in test [1] is 101% (inactive); in test [1] (setting [6]) it was 102%; in test [1] (setting [7]) it was 100%; in test [3] it was 95.7% (inactive). Besides, the GFP response relative to DMSO in test [2] is 97.4% (inactive); in test [2] (setting [8]) it was 98.7%; in test [2] (setting [9]), 98.3%. Further, the GFP response, % of DMSO in test [4] was 93.7% (inactive); in test [5], 110% (inactive); in test [5] (setting [6]), 106%; in test [5] (setting [7]), 107%.
On to `O=C(CSc1ccc(-c2ccccn2)nn1)N1CCCCC1`, for which the GFP response vs DMSO was 99.9% (inactive) in test [1], 100% in test [1] (setting [6]), 99% in test [1] (setting [7]) and 99.5% (inactive) in test [3]. The GFP response relative to DMSO in test [2] is 101% (inactive); in test [2] (setting [8]), 101%; in test [2] (setting [9]), 101%. For the same molecule, the GFP response, % of DMSO in test [4] was 103% (inactive); in test [5] it was 99.3% (inactive); in test [5] (setting [6]) it was 100%; in test [5] (setting [7]) it was 96.8%.
Regarding `Cc1cccc(N2C(=O)c3cccc4c(N(C)CCO)ccc(c34)C2=O)c1`, the GFP response vs DMSO was 98.8% (inactive) in test [1], 96.9% in test [1] (setting [6]), 99% in test [1] (setting [7]) and 103% (inactive) in test [3]. For the same molecule, the values for the GFP response relative to DMSO in test [2], in test [2] (setting [8]) and in test [2] (setting [9]) were 110% (inactive), 106% and 109%, respectively. Besides, the GFP response, % of DMSO in test [4] is 101% (inactive); in test [5] it was 105% (inactive); in test [5] (setting [6]), 105%; in test [5] (setting [7]), 104%.
Take `COC(=O)c1cc(N2C(=O)C3C(C2=O)C2(C)C=CC3(C)O2)ccc1Cl` (configuration not stated): the GFP response vs DMSO in test [1] is 101% (inactive); in test [1] (setting [6]), 101%; in test [1] (setting [7]) it was 92.5%; in test [3] it was 110% (inactive). Moreover, the GFP response relative to DMSO in test [2] is 193% (active); in test [2] (setting [8]), 173%; in test [2] (setting [9]) it was 177%. For the same molecule, the GFP response, % of DMSO is 106% (inactive) in test [4], 101% (inactive) in test [5], 109% in test [5] (setting [6]) and 88.6% in test [5] (setting [7]).
In the case of `COc1ccc(S(=O)(=O)N2CCC(O)(c3ccc(Cl)cc3)CC2)cc1`, the GFP response vs DMSO in test [1] was 101% (inactive); in test [1] (setting [6]) it was 99.6%; in test [1] (setting [7]), 101%; in test [3], 105% (inactive). Besides, the GFP response relative to DMSO was 97.9% (inactive) in test [2], 97.6% in test [2] (setting [8]) and 97.2% in test [2] (setting [9]). For the same molecule, the GFP response, % of DMSO in test [4] was 91.9% (inactive); in test [5] it was 107% (inactive); in test [5] (setting [6]), 106%; in test [5] (setting [7]), 104%.
On to `Oc1ccccc1/C=N/c1c(-c2ccco2)nc2ccccn12`, for which the GFP response vs DMSO was 99.5% (inactive) in test [1], 98.1% in test [1] (setting [6]), 100% in test [1] (setting [7]) and 100% (inactive) in test [3]. In addition, the GFP response relative to DMSO in test [2] is 93.8% (inactive); in test [2] (setting [8]), 97.2%; in test [2] (setting [9]), 97.2%. Also, the GFP response, % of DMSO in test [4] was 102% (inactive); in test [5] it was 102% (inactive); in test [5] (setting [6]), 99.7%; in test [5] (setting [7]) it was 102%.
For `COc1ccc(C2CC(c3ccccc3)=NN2S(=O)(=O)c2ccccc2)cc1` (configuration not stated), the GFP response vs DMSO was 101% (inactive) in test [1], 102% in test [1] (setting [6]), 101% in test [1] (setting [7]) and 146% (inactive) in test [3]. Moreover, the GFP response relative to DMSO in test [2] is 113% (inactive); in test [2] (setting [8]), 110%; in test [2] (setting [9]), 112%. The GFP response, % of DMSO in test [4] was 104% (inactive); in test [5], 141% (inactive); in test [5] (setting [6]), 143%; in test [5] (setting [7]), 136%.

The values are drawn from PubChem BioAssay.
